# Compound activity: PubChem, several laboratories
# Only some compounds are listed: those with a hit (about 3.7% of all), similar ones and a draw of the others.
# Dynein cargo inh = dynein cargo transport inhibition; 3617.4 mouse cells, GR-EGFP nuclear translocation imaging; test concentration mostly 20 µM; stimulated with dexamethasone, 1 µM; active compounds read low; z-score, hits read low; 220,000 compounds, 0.47% hits; AID 1381;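 active means plate z-score of nuclear minus cytoplasmic receptor signal below a set negative limit, without overly bright fluorescence or cell loss, cut at about -3.5 in these data, passing the limit was not always enough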;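 further: z-score of nuclear minus cytoplasmic ring GR-EGFP intensity difference per well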
#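 Buffer or medium: tet-free, stripped-serum medium; reagent: dexamethasone at 1.0 µM final, 30 min; incubation: 48 h induction, 1 h compound, 30 min dex at 37 °C; measured by: formaldehyde fixation, Hoechst nuclear stain, 10x automated fluorescence imaging; read-out: nuclear-to-cytoplasmic GR-EGFP distribution per well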
# MDM2 E3 inh = blocks human Mdm2 ubiquitin ligase activity; Q00987; cell-based MDM2 ubiquitination luciferase reporter, 2 h; 0 = plate control, 100 = twice control, blank-subtracted; signal enhancement, % at 5 µM; 210,000 compounds, 0.11% hits;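 active means signal enhancement of 30% or more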;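 further: luminescence tracks abundance of the self-degrading MDM2-luciferase fusion protein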
#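 Assay system: mammalian cells stably expressing self-ubiquitinating, self-degrading MDM2 E3–luciferase fusion. Quantity: 2000 cells in each well. Medium: DMEM culture medium. Compound dosing: single-point 5 µM. Timing: cell settling 4 h, compound treatment 2 h, both 37 °C. Technique: luciferase luminescence. Read-out basis: percent signal gain over controls, blank-subtracted. Benchmarks: plate controls and plate blanks.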
# UPR CHOP act = activators of apoptotic arm of unfolded protein response (CHOP) | CHO-CHOP luciferase reporter, UPR activation, luminescence; percent of tunicamycin response over DMSO baseline | activation, % at 10 µM | 330,000 compounds, 0.34% hits | AID 449763;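 active means at 10 µM dose, activation of 40% or more, normalized to positive control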;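 further: 100% = tunicamycin at 10 µg/mL and 0% = DMSO alone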
#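 assay system = CHO CHOP reporter cells | amount = 500 CHO-CHOP cells per well | buffer or medium = F12 with 10% FBS | incubation = 16-18 h cell attachment, then 6 h compound exposure, 37 °C | detection = luminescence read with Steady-Glo | read-out = percent activation relative to tunicamycin control | controls = tunicamycin high control, DMSO low control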
# Beta2AR agonist = human beta-2 adrenergic receptor agonism by FAP; P07550; 340,000 compounds, 0.43% hits; Am2.2-beta2AR cells, FAP receptor internalization, flow cytometry; AID 504454; response, % (test concentration not listed);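 active means response above a set limit, near 3 SD of response in nonfluorescent compounds, cut at about 42% in these data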
# Target sequence (P07550 whole entry, looked up): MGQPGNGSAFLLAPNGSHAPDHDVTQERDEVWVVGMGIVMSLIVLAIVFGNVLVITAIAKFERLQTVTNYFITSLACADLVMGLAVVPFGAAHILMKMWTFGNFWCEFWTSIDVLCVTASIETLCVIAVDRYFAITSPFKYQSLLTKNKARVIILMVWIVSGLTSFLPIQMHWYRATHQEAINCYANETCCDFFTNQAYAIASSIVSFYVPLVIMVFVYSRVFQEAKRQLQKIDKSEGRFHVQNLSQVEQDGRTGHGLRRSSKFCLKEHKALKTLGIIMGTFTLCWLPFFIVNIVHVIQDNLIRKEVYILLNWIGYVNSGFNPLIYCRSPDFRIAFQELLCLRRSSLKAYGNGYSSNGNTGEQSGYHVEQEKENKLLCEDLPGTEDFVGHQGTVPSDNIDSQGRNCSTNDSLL
# UPR XBP1 act = activators of adaptive arm of unfolded protein response (XBP1); 330,000 compounds, 0.33% hits; activation, % at 20 µM; CHO-XBP1 luciferase reporter, IRE1-XBP1 UPR activation, luminescence; percent of tunicamycin response, DMSO as zero;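 active means versus positive control, 20 µM dose yields 30% or more activation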;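 further: 100% = tunicamycin at 10 µg/mL and 0% = DMSO only wells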
#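 Material: CHO cell line with stable XBP1 luciferase reporter; buffer or medium: F12 medium containing 10% fetal bovine serum; compound: single point, 20 µM final compound, 1% DMSO; incubation: 6 h treatment, 37 °C; measured by: glow luminescence from Steady-Glo reagent; evaluation: activation, % of tunicamycin; control set: tunicamycin high, DMSO low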
# Mdm2-MdmX inh = disrupts the human Mdm2-MdmX interaction; O15151+Q00987; SaOS-2 split-luciferase Mdm2/MdmX complementation, luminescence; inhibition, % at 8 µM; 330,000 compounds, 3% hits;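 active means inhibition of at least 50% at 8 µM in the primary screen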
# Mdm2-MdmX conf = confirmation of human Mdm2/MdmX interaction inhibitors; Mdm2-MdmX binding, luminescent assay; inhibition, % at 8 µM; shares compounds with Mdm2-MdmX inh; 10,000 compounds, 55% hits; in the data active means inhibition above about 40%
# FLuc counter = full-length luciferase inhibition in Mdm2/MdmX counter-screen | AID 504607 | SaOS-2 full-length luciferase counterscreen, luminescence | shares compounds with Mdm2-MdmX inh | 6,200 compounds, 77% hits | inhibition, % at 8 µM;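 active means mean inhibition at 8 µM reaching about 37%, which flags the compound as non-specific, limit read from the data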;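 further: p53-null SaOS-2 cells with luciferase driven by a doxycycline-inducible promoter; compound on cells about two nights before reading with doxycycline added after day one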
# * hit, by the source's call; / = no result shown.
SMILES,Dynein cargo inh,MDM2 E3 inh,UPR CHOP act,Beta2AR agonist,UPR XBP1 act,Mdm2-MdmX inh,Mdm2-MdmX conf,FLuc counter
O=C(N/N=C/c1ccccc1O)C1CC(=O)N(c2ccc(F)cc2)C1 (centres undefined),/,/,-1,-1,0,52*,38,44*
O=C(N/N=C/c1ccc(Cl)c([N+](=O)[O-])c1)c1cc(-c2ccccc2)nc2ccccc12,-0.94,-3,12,6,3,100*,8,/
O=C(N=Nc1c(O)[nH]c2ccccc12)Nc1ccccc1,/,/,/,-11,/,/,/,/
CN(C)CC/C=C1\c2ccccc2Sc2cc(F)c(Cl)cc21,/,/,2,9,13,66*,28,78*
Cc1cc(Br)ccc1NC(=O)CNC(=O)Cn1ncc(Cl)c(Cl)c1=O,-1.1,-3,23,37,-8,97*,99*,48*
Cc1nc2ccc3nc(NC(=O)c4ccc5c(c4)OCCO5)sc3c2s1,1.6,-8,4,38,-4,11,/,/
CC1=C(C(=O)OCc2ccc3c(c2)OCO3)C(c2ccc(F)cc2)NC(=O)N1 (centres undefined),-0.4,-7,-2,0,0,91*,92*,49*
Cc1ccc(N(C)S(=O)(=O)c2cccc(C(=O)NC3CC(C)(C)NC(C)(C)C3)c2)cc1,/,/,1,0,-1,35,/,/
Nc1nc2ccccc2n1/N=C/c1cccnc1,-0.31,-4,-1,-4,-2,22,/,/
Nc1nc(N)nc(-c2cc([N+](=O)[O-])ccc2O)n1,/,/,4,-4,-4,77*,63*,82*
O=C(N[C@@H]1C/C=C\C[C@@H](CC(=O)N(CCO)Cc2ccccc2)C(=O)NC[C@H](c2ccccc2)OC1=O)OCC1c2ccccc2-c2ccccc21,/,/,4,10,-3,61*,11,/
COc1ccc(NC(=O)C(=O)NCC(c2ccco2)N2CCc3ccccc32)cc1 (centres undefined),/,/,0,-5,3,19,/,/
CCOc1ccc(Oc2c(/C=N/NC(=O)COc3ccccc3OC)c(C)nn2-c2ccccc2)cc1,0.34,0,1,-5,3,56*,1,/
Cc1ccccc1Nc1nnc(SCc2nc3ccccc3c(=O)[nH]2)s1,0.31,-8,1,/,-2,27,/,/
Cc1nnnn1/C(=C\c1ccccc1)C(=O)OCC(=O)Nc1cccc(S(=O)(=O)N(C)C)c1,/,/,7,15,-5,72*,39,34
CSc1nc2ccccc2nc1N(C)S(=O)(=O)c1ccc(C)cc1,-0.54,-5,0,-2,-5,3,/,/
CN(C)CCCNc1cc(C(C)(C)C)nc2c(-c3ccc(Cl)cc3)cnn12,5.3,-11,24,18,17,98*,72*,51*
Cn1nc(C(F)(F)F)c(/C=N/OC(=O)c2ccccc2)c1Sc1ccc(Cl)cc1,2.3,-14,-1,16,1,51*,6,/
Cc1cc(C)cc(OCC(=O)NNC(=O)c2ccccn2)c1,/,/,-2,-1,0,50*,32,/
COc1ccc2[nH]c3c(c2c1)CCN1C(=O)C(CC(=O)NCc2cccc(C(F)(F)F)c2)C[C@H](C(=O)N2CCCCC2)[C@@]31C (some centres undefined),/,/,4,2,2,47,/,/
COc1ccccc1NC(=O)c1c(N=Cc2c(O)ccc3ccccc23)cnn1C,2.1,-10,0,16,13,52*,30,/
O=C(Nc1ccc(F)c(Cl)c1)c1cncs1,/,/,0,11,-6,16,/,/
CC(=O)Nc1ccc(SCC(=O)c2cc(C)n(-c3ccccc3)c2C)cc1,-0.53,-29,-3,-3,-6,65*,79*,94*
CCCCCCc1cc2cc(C(=O)Nc3ccccc3)c(=O)oc2cc1O,0.63,-20,14,22,7,97*,61*,57*
C=CCN1N=C(c2ccc(NC(=O)c3ccccc3)cc2)CSC1=O,-0.36,-4,10,-4,11,66*,4,/
SMILES,Dynein cargo inh,MDM2 E3 inh,UPR CHOP act,Beta2AR agonist,UPR XBP1 act,Mdm2-MdmX inh,Mdm2-MdmX conf,FLuc counter
O=C1Nc2ccc(Br)cc2/C1=C/C(=O)c1ccccc1,/,/,/,18,/,/,/,/
CC1CCCC(NC(=O)COC(=O)/C=C/c2ccc(S(=O)(=O)N3CCOCC3)cc2)C1C (centres undefined),-0.36,/,-2,1,-2,15,/,/
O=c1cc(O)c2sc(Nc3ccc(F)c(Cl)c3)nc2[nH]1,-0.51,-19,1,4,-1,60*,45*,63*
C/C(=C\C(=O)OCC(=O)NCc1ccccc1)C(=O)OCC(=O)NCc1ccccc1,0.49,/,-1,-3,-2,-30,/,/
CCOc1cc(NC(=O)c2ccccn2)c(OCC)cc1NC(=O)c1ccc(Cl)cc1,/,/,2,-12,0,56*,18,/
Cc1ccccc1CS(=O)(=O)c1ccc(C(=O)N2CCC(C)CC2)cc1[N+](=O)[O-],-0.83,-14,-2,-6,-2,47,/,/
Clc1cccc(Cl)c1/C=N/Nc1c(Cl)cncc1Cl,0.017,-5,1,3,2,65*,64*,22
CN1C(=O)[C@H]2[C@@H](/C=C/c3ccccc3)N3C(=O)CN(Cc4ccccn4)C(=O)[C@@]3(C)[C@H]2C1=O,/,/,0,-1,2,21,/,/
CN(C)S(=O)(=O)c1cccc(C(=O)Nc2ccccc2C(=O)NC2CC2)c1,/,/,-2,-19,1,17,/,/
COc1ccc(C(=O)OC(C)C(=O)NCC2CCCCC2)cc1S(=O)(=O)N1CCOCC1 (centres undefined),/,/,3,0,-1,-22,/,/
O=C(c1ccco1)N1CCN(S(=O)(=O)c2cccc(Cl)c2)CC1,/,/,2,-5,-5,-1,/,/
COc1ccccc1CN(C)C(=O)c1cc(-c2cc(OC)c(OC)c(OC)c2)nc2ccccc12,/,/,7,3,7,78*,77*,50*
